{"data": "Experimental data collected from several papers", "sample": "plasma", "note": "Each line is one published result; the experiments were not run side by side."}
{"SMILES": "Cc1ccc2c(c1)C(=O)[C@]1(O)CCN(c3ccc4nc(C)ccc4c3)C1=N2.Cl", "host": "male rat", "route": "subcutaneous", "dose": "40 mg/kg", "notes": "multiple doses, once daily", "AUC(0-t)": "20.4 µM·h"}
{"SMILES": "COc1nc(-c2cccc(-c3ccccc3)c2C)ccc1CNCCNC(=O)CCCCCCCCCCC(=O)N1CCN(CCNC(=O)c2cc3c(=O)n4cccc(C)c4nc3n(CCc3cccs3)c2=N)CC1", "host": "male Sprague-Dawley rat", "route": "oral", "dose": "40 mg/kg", "AUC(0-t)": "0.257 µg·h/mL"}
{"SMILES": "CCCCCCCCCC(=O)N[C@@H](Cc1c[nH]c2ccccc12)C(=O)N[C@H](CC(N)=O)C(=O)N[C@@H](CC(=O)O)C(=O)N[C@@H]1C(=O)NCC(=O)N[C@@H](CCCN)C(=O)N[C@@H](CC(=O)O)C(=O)N[C@H](C)C(=O)N[C@@H](CC(=O)O)C(=O)NCC(=O)N[C@H](CO)C(=O)N[C@@H]([C@H](C)CC(=O)O)C(=O)N[C@@H](CC(=O)c2ccccc2N)C(=O)O[C@@H]1C", "host": "male Wistar rat", "route": "subcutaneous", "dose": "125 mg/kg", "notes": "single dose", "AUC(0-t)": "2450 µg·h/mL"}
{"SMILES": "COc1ccc(N(Cc2csc(-c3ccccc3)n2)C(=O)CCCCCC(=O)NO)cc1", "host": "female Sprague-Dawley rat", "route": "oral", "dose": "30 mg/kg", "AUC(0-t)": "0.0184 µg·h/mL"}
{"SMILES": "CONC(=O)c1cccc2c1cc(C)n2-c1nc2c(c(NCc3ccccc3)n1)CCCN2", "host": "male Sprague-Dawley rat", "route": "oral", "dose": "10 mg/kg", "notes": "single dose", "AUC(0-t)": "0.0238 µg·h/mL"}
{"SMILES": "Cn1c(=O)c2[nH]cnc2n(C)c1=O", "host": "male Sprague-Dawley rat", "route": "intravenous", "dose": "22.5 mg/kg", "AUC(0-t)": "53.8 µg·h/mL"}
{"SMILES": "CNC(=O)c1cc(Oc2ccc(NC(=O)Nc3ccc(Cl)c(C(F)(F)F)c3)cc2)ccn1", "host": "male Sprague-Dawley rat", "route": "oral", "dose": "100 mg/kg", "notes": "single dose", "AUC(0-t)": "17.7 µg·h/mL"}
{"SMILES": "CCCCC(=O)Nc1ccc(-c2ccc3ncn(CCC)c(=O)c3c2)cn1", "host": "male rat", "route": "oral", "dose": "10 mg/kg", "AUC(0-t)": "1.2 µg·h/mL"}
{"SMILES": "C=CC(=O)N1CCC([C@@H]2CCNc3c(C(N)=O)c(-c4ccc(Oc5ccccc5)cc4)nn32)CC1", "host": "Sprague-Dawley rat", "route": "oral", "dose": "16 mg/kg", "AUC(0-t)": "1.45 µg·h/mL"}
{"SMILES": "C[C@H]1Oc2cc(cnc2N)-c2c(nn(C)c2C#N)CN(C)C(=O)c2ccc(F)cc21", "host": "male Sprague-Dawley rat", "route": "oral", "dose": "50 mg/kg", "notes": "single dose", "AUC(0-t)": "24.8 µg·h/mL"}
{"SMILES": "COc1cc(-c2cc(C(C)=O)n3ccccc23)c(OC)cc1Cn1ccnc1", "host": "male Sprague-Dawley rat", "route": "oral", "dose": "5 mg/kg", "AUC(0-t)": "2.15 µg·h/mL"}
{"SMILES": "COc1ccc(-c2coc3cc(O)cc(O)c3c2=O)cc1", "host": "rat", "route": "intravenous", "dose": "2 mg/kg", "AUC(0-t)": "0.637 µg·h/mL"}
{"SMILES": "O=C1CCC(N2Cc3cc(C4CCN(Cc5ccccc5)CC4)ccc3C2=O)C(=O)N1 (stereo not shown)", "host": "male Sprague-Dawley rat", "route": "oral", "dose": "3 mg/kg", "AUC(0-t)": "0.336 µg·h/mL"}
{"SMILES": "Nc1ccn([C@@H]2O[C@H](CO)[C@@H](O)C2(F)F)c(=O)n1", "host": "male Sprague-Dawley rat", "route": "intravenous", "dose": "5 mg/kg", "AUC(0-t)": "160 µg·h/mL"}
{"SMILES": "CCN(CC)Cc1ccc2cc(COC(=O)Nc3ccc(C(=O)NO)cc3)ccc2c1", "host": "male Sprague-Dawley rat", "route": "oral", "dose": "10 mg/kg", "AUC(0-t)": "8.49 µg·h/mL"}
{"SMILES": "CC(=O)O[C@@H]1CC[C@@]2(C)[C@@H](CC[C@]3(C)[C@@H]2C(=O)C=C2[C@@H]4[C@@H](C)[C@H](C)CC[C@]4(C)CC[C@]23C)[C@@]1(C)C(=O)O", "host": "female Wistar rat", "route": "oral", "dose": "1 mg/kg", "notes": "single dose", "AUC(0-t)": "40.9 µg·h/mL"}
